Source: ChEMBL document CHEMBL1146343, “Synthesis and activity of Combretastatin A-4 analogues: 1,2,3-thiadiazoles as potent antitumor agents” (Bioorg Med Chem Lett, 2007)
Activity calls are given as the source filed them. The calls are words filed in the database; no cut-off is given here.

Key:
HCT-116 = assay: Antiproliferative activity against human HCT116 cells; type: functional, cell-based
How it was run: (§1)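 Antiproliferative testing against human HL-60 myeloid leukemia, HCT-116 colon adenocarcinoma and HMEC-1 microvascular endothelial cells; each experiment run independently at least three times, values given with SD.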

[1] = Antiproliferative activity against human HMEC1 cells; type: cell-based; details: HMEC-1; how it was run: as §1
Tubulin = assay: Inhibition of tubulin polymerization; type: protein-complex assay, Homo sapiens
HL-60 = assay: Antiproliferative activity against human HL60 cells; type: functional, cell-based; how it was run: as §1
Mus musculus [2] = assay: Toxicity in mouse implanted with S180 cells at 10 mg/kg, ip after 1 day; type: organism-based, CCRF S-180; design: dose 10 mg/kg, route intraperitoneal; details: in vivo, 24 h
How it was run: (§2)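 S180 sarcoma-bearing mice, 10 per group, given i.p. doses of 10 or 20 mg/kg; survival followed after 1 day.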

HMEC-1 [3] = assay: Disruption of cytoskeleton in HMEC1 cells at 1 uM after 30 mins; type: functional, cell-based; details: Homo sapiens
How it was run: (§3)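 HMEC-1 cells grown on slides, exposed 30 min at 1 μM, fixed in 3% formaldehyde, permeabilized with 0.1% Triton X-100, stained with primary antibody then Alexa488 secondary; nuclei counterstained with DAPI in mounting medium; imaged by confocal microscopy.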

HMEC-1 [4] = assay: Effect on alteration in morphology of HMEC1 cells at 1 uM after 30 mins; type: functional, cell-based; details: Homo sapiens; how it was run: as §3
Mus musculus [5] = assay: Toxicity in mouse implanted with S180 cells at 20 mg/kg, ip after 1 day; type: organism-based, CCRF S-180; design: dose 20 mg/kg, route intraperitoneal; details: in vivo, 24 h; how it was run: as §2
Mus musculus [6] = assay: Effect on body weight in mouse implanted with S180 cells at 10 mg/kg, ip after 7 days; type: functional, CCRF S-180; details: route intraperitoneal
How it was run: (§4)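 S180 sarcoma-bearing mice given daily i.p. doses for 4–7 days, 10 mice per group with saline controls; body weight recorded at start and end, surviving mice counted at end of treatment.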

CCRF S-180 [7] = assay: Antitumor activity in mouse implanted with S180 cells at 20 mg/kg, ip after 4 days; type: functional; details: CCRF S-180, ip, 96 h, route intraperitoneal
How it was run: (§5)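 Mice bearing transplanted S180 sarcoma dosed i.p. daily for 4–7 days (10 per group, saline control group of 20); animals then euthanized, tumors excised and weighed; inhibition rate from tumor weight versus saline controls; significance p < 0.01.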

CCRF S-180 [8] = assay: Antitumor activity in mouse implanted with S180 cells at 10 mg/kg, ip after 7 days; type: functional; details: CCRF S-180, ip, 168 h, route intraperitoneal; how it was run: as §5
Mus musculus [9] = assay: Effect on body weight in mouse implanted with S180 cells at 20 mg/kg, ip after 4 days; type: functional, CCRF S-180; details: route intraperitoneal; how it was run: as §4

| Structure (SMILES) | IC50 (HCT-116) [nM] | IC50 (Tubulin) [nM] | IC50 (HL-60) [nM] | IC50 [1] [nM] | Activity (Mus musculus [2]) | Activity (HMEC-1 [3]) | Activity (HMEC-1 [4]) | Activity (Mus musculus [5]) | Activity (Mus musculus [6]) [g] | inhibition in vivo at 20 mg/kg (CCRF S-180 [7]) [%] | inhibition in vivo at 10 mg/kg (CCRF S-180 [8]) [%] | Activity (Mus musculus [9]) [g] |
| --- | --- | --- | --- | --- | --- | --- | --- | --- | --- | --- | --- | --- |
| COc1ccc(-c2nnsc2-c2cc(OC)c(OC)c(OC)c2)cc1O | 70.4 | 860 | 40.9 | 41 | – | – | – | – | – | – | – | – |
| COc1cc(-c2nnsc2-c2ccc([N+](=O)[O-])cc2)cc(OC)c1OC | > 1000 | – | > 1000 | > 1000 | – | – | – | – | – | – | – | – |
| COc1cc(-c2snnc2-c2ccc(F)cc2)cc(OC)c1OC | > 1000 | – | > 1000 | > 1000 | – | – | – | – | – | – | – | – |
| COc1ccc(-c2nnsc2-c2cc(OC)c(OC)c(OC)c2)cc1OC | > 1000 | – | > 1000 | > 1000 | – | – | – | – | – | – | – | – |
| COc1ccc(-c2snnc2-c2cc(OC)c(OC)c(OC)c2)cc1O | 3 | 700 | 1.5 | 3.9 | – | Active | Active | – | 23.3 | 53.1 | 18.4 | 19.5 |
| COc1ccc(-c2nnsc2-c2cc(OC)c(OC)c(OC)c2)cc1 | 616 | – | 537 | > 1000 | – | – | – | – | – | – | – | – |

Further lines, with some results ahead:

| IC50 (HCT-116) [nM] | IC50 (Tubulin) [nM] | IC50 (HL-60) [nM] | Structure (SMILES) | IC50 [1] [nM] | Activity (Mus musculus [2]) | Activity (HMEC-1 [3]) | Activity (HMEC-1 [4]) | Activity (Mus musculus [5]) | Activity (Mus musculus [6]) [g] | inhibition in vivo at 20 mg/kg (CCRF S-180 [7]) [%] | inhibition in vivo at 10 mg/kg (CCRF S-180 [8]) [%] | Activity (Mus musculus [9]) [g] |
| --- | --- | --- | --- | --- | --- | --- | --- | --- | --- | --- | --- | --- |
| 3.7 | 680 | 1.8 | COc1ccc(-c2snnc2-c2cc(OC)c(OC)c(OC)c2)cc1N | 2.5 | Toxic | Active | Active | Toxic | – | – | – | – |
| > 1000 | – | – | COc1cc(-c2nnsc2-c2ccc(F)cc2)cc(OC)c1OC | > 1000 | – | – | – | – | – | – | – | – |
| > 1000 | – | > 1000 | COc1cc(-c2snnc2-c2ccc(Cl)cc2)cc(OC)c1OC | > 1000 | – | – | – | – | – | – | – | – |
| 86.6 | – | 50.2 | COc1cc(-c2nnsc2-c2ccc3c(c2)OCO3)cc(OC)c1OC | 73.9 | – | – | – | – | – | – | – | – |
